Data: PMC3032042 (Chemico-biological interactions, 2010)
“Also recorded” adds a separate entry of the source. Where two headings read alike, the source gives them in different places.

Key:
rSULT1A1 [1] = target: T1, rSULT1A1 (Rattus norvegicus, UniProt P17988); assay: Binding of TNP-AMP and PAP to rSULT1A1
Procedure, shortened: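 Recombinant rat enzyme (expressed in E. coli BL21(DE3), purified on PAP-agarose) at 0.34 µM in potassium phosphate pH 7.0, 37 °C, in a quartz cuvette. Titrated with TNP-AMP and the fluorescence increase recorded (ex 435/em 545 nm). PAP titration then displaced TNP-AMP, and the fluorescence decrease was recorded. Kd from a single-site binding fit corrected for non-specific binding.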

rSULT1A1 [2] = target: T1, rSULT1A1; assay: Sulfation of OHPCBs catalyzed by rSULT1A1; type: biochemical; details: standard assay conditions (reduced enzyme)
Procedure, shortened: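 Rat SULT1A1 expressed in E. coli BL21(DE3) from pET-3c and purified on PAP-agarose affinity column. Reaction at 37 °C: 0.25 M potassium phosphate pH 7.0, 200 µM PAPS, 7.5 mM 2-mercaptoethanol, 10 µM test compound added in acetone (3.3% v/v final). Started with 0.75 µg enzyme, stopped with methanol after 6 min. Sulfation rate from HPLC of substrate-dependent PAP formation.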

rSULT1A1-PAP complex = rSULT1A1-PAP complex (Rattus norvegicus, UniProt P17988); assay: Kd of OHPCBs with the rSULT1A1-PAP complex by displacement of ANS; type: binding
Sequence of rSULT1A1-PAP complex (P17988 whole entry, one chain of several): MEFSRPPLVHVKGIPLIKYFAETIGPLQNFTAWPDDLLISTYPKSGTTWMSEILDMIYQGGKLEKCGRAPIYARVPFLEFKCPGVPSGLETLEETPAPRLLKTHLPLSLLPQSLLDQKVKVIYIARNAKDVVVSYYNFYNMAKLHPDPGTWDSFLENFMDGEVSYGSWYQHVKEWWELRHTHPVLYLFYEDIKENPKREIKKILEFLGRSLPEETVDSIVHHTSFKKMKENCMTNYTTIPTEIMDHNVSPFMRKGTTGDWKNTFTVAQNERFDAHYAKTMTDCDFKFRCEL
Procedure, shortened: (§1)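 DTT-free recombinant rat enzyme pretreated with 1 mM GSH or GSSG for 1 h at 25 °C under argon. Enzyme at 0.34 µM in 0.25 M potassium phosphate pH 7.0, held 2 min at 37 °C under argon. ANS added (10 µM final), then 0.27 mM PAP to form the complex, then titrated with test compound in ethanol. Read at ex 380/em 465 nm. Duplicates; one-site fit corrected for non-specific ANS binding.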

rSULT1A1 [3] = target: T1, rSULT1A1; assay: Kd of OHPCBs with rSULT1A1 by displacement of ANS; type: binding
Procedure, shortened: as §1, with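 “Recombinant” for “DTT-free recombinant”, “enzyme (E. coli-expressed, PAP-agarose purified), DTT removed by gel filtration,” for “enzyme”, “then” for “then 0.27 mM PAP to form the complex, then”, “Fluorescence” for “Read at”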

rSULT1A1 [4] = target: T1, rSULT1A1; details: cited from earlier work; for inhibitor status with rSULT1A1: standard assay conditions, reduced rSULT1A1; for IC50: rSULT1A1 with all cysteines in the thiol form, 2-naphthol as the substrate
rSULT1A1 [5] = target: T1, rSULT1A1; details: GSSG-pretreated enzyme; cited from earlier work
[6] = read-out: Kd values for OHPCBs with rSULT1A1, With 0.27 mM PAP, GSH, enzyme pretreated with 1 mM GSH, pH 7.0, 37 °C
[7] = read-out: Kd values for OHPCBs with rSULT1A1, With 0.27 mM PAP, GSSG, enzyme pretreated with 1 mM GSSG, pH 7.0, 37 °C
[8] = read-out: Kd values for OHPCBs with rSULT1A1, Without PAP, GSH, enzyme pretreated with 1 mM GSH, pH 7.0, 37 °C
[9] = read-out: Kd values for OHPCBs with rSULT1A1, Without PAP, GSSG, enzyme pretreated with 1 mM GSSG, pH 7.0, 37 °C

T1 sequence (P17988 whole entry): as the sequence (P17988 whole entry, one chain of several) above

Compound	Kd (rSULT1A1 [1]; read-out: Kd of TNP-AMP binding to rSULT1A1, 0.34 µM rSULT1A1, potassium phosphate buffer pH 7.0, 37°C, fluorescence at 545 nm) [µM]	substrate status with rSULT1A1 (rSULT1A1 [2])	Kd (rSULT1A1-PAP complex; [6]) [µM]	Kd (rSULT1A1-PAP complex; [7]) [µM]	Kd (rSULT1A1 [3]; [8]) [µM]	Kd (rSULT1A1 [3]; [9]) [µM]	inhibitor status with rSULT1A1 (rSULT1A1 [4])	IC50 (rSULT1A1 [4]) [µM]	substrate status with GSSG-pretreated (oxidized) rSULT1A1 (rSULT1A1 [5])	Kd (rSULT1A1 [1]; Kd of PAP displacing TNP-AMP bound to rSULT1A1, 0.34 µM rSULT1A1, pH 7.0, 37°C, Figure 4B) [µM]
2'-(or-3')-O-(trinitrophenyl)adenosine 5'-monophosphate [TNP-AMP]	6.5									
Oc1ccc(-c2ccc(Cl)c(Cl)c2)cc1 [4’-OH PCB 12]		substrates for rSULT1A1	3.1 ± 0.01	4.6 ± 1.2	4 ± 0.8	2.5 ± 0.7				
Oc1ccc(-c2ccc(Cl)cc2Cl)cc1Cl [4’-OH PCB 25]							the weakest inhibitor			
Oc1ccc(-c2cc(Cl)ccc2Cl)cc1 [4’-OH PCB 9]		substrates for rSULT1A1	3.1 ± 1.5	3.3 ± 0.1	12 ± 4	7.1 ± 1.3				
Oc1ccc(-c2ccc(Cl)c(Cl)c2)c(Cl)c1 [4’-OH PCB 33]			2 ± 0.01	2.4 ± 0.04	2 ± 0.1	2.5 ± 0.4	relatively weak inhibitors	26	converted from inhibitors to substrates; also recorded: substrates for oxidized rSULT1A1	
Nc1ncnc2c1ncn2[C@@H]1O[C@H](COP(=O)(O)O)[C@@H](OP(=O)(O)O)[C@H]1O [PAP, Adenosine 3’,5’-diphosphate]										2.6
Oc1c(Cl)cc(-c2ccc(Cl)cc2Cl)cc1Cl [4’-OH PCB 68]			0.47 ± 0.02	0.4 ± 0.04	0.67 ± 0.1	0.53 ± 0.1	inhibitors of the enzyme	0.85	non-substrates for GSSG-pretreated enzyme	
Oc1ccc(-c2cc(Cl)cc(Cl)c2)cc1Cl [4’-OH PCB 36]							relatively weak inhibitors		substrates for oxidized rSULT1A1	
Oc1ccc(-c2ccc(Cl)c(Cl)c2)cc1Cl [4’-OH PCB 35]		substrates for rSULT1A1; also recorded: the weakest substrate	1.6 ± 0.1	1.7 ± 0.1	3.6 ± 0.9	1.6 ± 0.4				
Oc1c(Cl)cc(-c2ccccc2Cl)cc1Cl [4-OH PCB 34]			0.49	0.54 ± 0.01	0.37 ± 0.01	0.23 ± 0.01	inhibitors of the enzyme	0.34	non-substrates for GSSG-pretreated enzyme	
Oc1ccc(Cl)cc1-c1ccc(Cl)c(Cl)c1 [6’-OH PCB 35]		substrates for rSULT1A1	3.7 ± 0.01	3.6 ± 1.3	65 ± 32	117 ± 36				
Oc1c(Cl)cc(-c2ccccc2)cc1Cl [4-OH PCB 14]			0.4 ± 0.05	0.29 ± 0.04	0.26 ± 0.03	0.22 ± 0.02		0.27	converted from inhibitors to substrates	
Oc1ccc(-c2ccccc2Cl)cc1Cl [4’-OH PCB 6]			0.88 ± 0.03	0.72 ± 0.01	0.66 ± 0.2	0.5 ± 0.1		23	converted from inhibitors to substrates	
